Data taken from ChEMBL document CHEMBL1145959, “Design and synthesis of 8-hydroxy-[1,6]naphthyridines as novel inhibitors of HIV-1 integrase in vitro and in infected cells” (J Med Chem, 2003).

Key:
[1] = Peak plasma level of compound (10 mg/kg) administered orally to rats after 60 min was determined; format: ADME, organism-based; parameters: dose 10 mg/kg, route oral; conditions: rat, po
Outline: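 Rats dosed orally at 10 mg/kg as a 3.0 mg/mL aqueous solution with 1% methylcellulose and 1% DMSO. Plasma concentration followed over time, with Cmax taken as the peak plasma level.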

[2] = biological target: Human immunodeficiency virus type 1 integrase (Human immunodeficiency virus 1, UniProt Q7ZJM1); test: Compound was tested for its ability to inhibit the strand transfer of the integration process catalyzed by HIV integrase
Chain of Human immunodeficiency virus type 1 integrase (Q7ZJM1 whole entry): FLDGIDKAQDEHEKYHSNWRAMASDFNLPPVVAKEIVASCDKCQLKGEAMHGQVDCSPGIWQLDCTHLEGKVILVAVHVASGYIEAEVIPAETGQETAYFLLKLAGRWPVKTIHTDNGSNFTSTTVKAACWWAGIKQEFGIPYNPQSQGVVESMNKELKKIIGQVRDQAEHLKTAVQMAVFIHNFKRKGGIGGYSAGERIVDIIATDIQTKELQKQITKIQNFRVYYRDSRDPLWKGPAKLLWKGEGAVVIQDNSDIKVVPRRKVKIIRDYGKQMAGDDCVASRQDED

MT4 [3] = test: Cell culture inhibitory concentration which inhibits 95% spread of HIV infection in cell culture, using HIV-1 IIIB variant and MT-4 T-lymphoid cells; format: functional; conditions: Homo sapiens, read-out: CIC95
MT4 [4] = test: Cytotoxicity of compound was determined on MT-4 cells; format: functional, Homo sapiens
Outline: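 MT-4 cultures incubated 4 days with inhibitor. Toxicity scored by visual inspection for cytopathic effects: gross morphological changes, altered growth pattern, and metabolic change seen as lack of change in the medium pH indicator. Cell numbers also checked; cells typically double at least 4 times over the 4 days.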

Row | Structure (SMILES) | Cmax [1] | IC50 [2] | IC95 (MT4 [3]) | Cytotoxicity (MT4 [4])
1 | O=C(c1cc(Cc2ccccc2)cc(CN2CCCS2(=O)=O)c1)c1ncc2cccnc2c1O | 1170 nM | 0.01 µM | 0.39 µM | >12.5 µM
2 | O=C(c1cccc(Cc2ccccc2)c1)c1oc2cccnc2c1O | – | 1 µM | > 50 µM | 12.5 µM
3 | O=C(c1cccc(Cc2ccccc2)c1)c1ncc2cccnc2c1O | – | 0.04 µM | 6.2 µM | 12.5 µM
4 | O=C(O)C(=O)CC(=O)c1cccc(Cc2ccccc2)c1 | – | 0.01 µM | 1.11 µM | >50 µM
5 | O=C(c1cc(Cc2ccccc2)ccn1)c1ccc2cccnc2c1O | – | 0.05 µM | 2.5 µM | 2.5 µM
6 | O=c1c2cc(Cc3ccccc3)ccc2oc2ccc(O)c(O)c12 | – | 0.6 µM | 6 µM | 3 µM
7 | O=C(c1cccc(Cc2ccccc2)c1)c1ccc2cccnc2c1O | – | – | 5 µM | 1.25 µM
